Test results published in the M2OR odorant receptor database.
Substitutions are numbered along the chain they refer to.

What was measured:
Settings in all cases: stereoisomer not certain
[1] = molecular target: T1, OR2A7 (Homo sapiens) (UniProt Q96R45)
T1 sequence (whole entry): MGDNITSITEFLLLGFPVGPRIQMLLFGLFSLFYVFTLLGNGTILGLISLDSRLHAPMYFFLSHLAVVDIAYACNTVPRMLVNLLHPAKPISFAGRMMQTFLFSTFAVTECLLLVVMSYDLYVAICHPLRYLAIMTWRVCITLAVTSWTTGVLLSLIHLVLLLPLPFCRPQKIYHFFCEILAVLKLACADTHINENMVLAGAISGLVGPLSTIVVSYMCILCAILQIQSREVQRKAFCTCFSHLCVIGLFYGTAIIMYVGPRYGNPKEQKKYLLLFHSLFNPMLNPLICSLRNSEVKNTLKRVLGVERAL
Procedure, shortened: (§1)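 Values were gathered from published papers (main text and supplementary material), with extra details requested from the original authors when needed, and checked for typos and inconsistencies. Each receptor–molecule pair is called responsive (active) if the original authors judged the measured signal statistically different from baseline, and non-responsive (inactive) otherwise. Assay methods varied by source, often transient mammalian cell-line luciferase assays. Recorded details include cell line, G-protein, co-transfected protein and tags.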

[2] = molecular target: T2, OR2A25 (Homo sapiens) (UniProt A4D2G3)
T2 sequence (whole entry): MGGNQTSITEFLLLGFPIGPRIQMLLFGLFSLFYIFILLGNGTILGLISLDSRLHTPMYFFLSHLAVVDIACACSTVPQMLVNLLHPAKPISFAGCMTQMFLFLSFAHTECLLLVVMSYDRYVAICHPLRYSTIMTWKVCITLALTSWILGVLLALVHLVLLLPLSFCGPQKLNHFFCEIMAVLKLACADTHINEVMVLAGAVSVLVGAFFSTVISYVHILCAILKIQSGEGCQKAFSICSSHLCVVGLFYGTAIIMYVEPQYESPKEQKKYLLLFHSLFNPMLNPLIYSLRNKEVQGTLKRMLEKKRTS
Procedure, shortened: as §1

[3] = molecular target: T3, OR2B11 (Homo sapiens) (UniProt Q5JQS5)
T3 sequence (whole entry): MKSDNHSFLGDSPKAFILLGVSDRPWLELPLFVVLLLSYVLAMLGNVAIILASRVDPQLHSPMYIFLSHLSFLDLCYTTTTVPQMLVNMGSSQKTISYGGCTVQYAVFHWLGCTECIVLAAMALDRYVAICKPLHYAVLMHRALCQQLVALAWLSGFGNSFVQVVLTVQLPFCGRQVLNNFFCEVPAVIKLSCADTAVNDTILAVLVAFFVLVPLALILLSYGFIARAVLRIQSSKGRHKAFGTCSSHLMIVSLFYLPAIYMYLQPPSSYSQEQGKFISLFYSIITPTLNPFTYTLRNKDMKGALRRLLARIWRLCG
Procedure, shortened: as §1

[4] = molecular target: T4, OR2A12 (Homo sapiens) (UniProt Q8NGT7)
T4 sequence (whole entry): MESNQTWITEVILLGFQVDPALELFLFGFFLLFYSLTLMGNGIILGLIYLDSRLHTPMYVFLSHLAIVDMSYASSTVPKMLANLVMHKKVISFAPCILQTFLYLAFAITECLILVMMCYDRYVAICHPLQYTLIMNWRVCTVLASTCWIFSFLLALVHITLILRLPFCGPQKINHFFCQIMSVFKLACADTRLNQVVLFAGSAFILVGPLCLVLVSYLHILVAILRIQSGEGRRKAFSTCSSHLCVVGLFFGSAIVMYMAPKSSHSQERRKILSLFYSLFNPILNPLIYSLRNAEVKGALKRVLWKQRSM
Procedure, shortened: as §1

[5] = molecular target: T5, OR2A14 (Homo sapiens) (UniProt Q96R47)
T5 sequence (whole entry): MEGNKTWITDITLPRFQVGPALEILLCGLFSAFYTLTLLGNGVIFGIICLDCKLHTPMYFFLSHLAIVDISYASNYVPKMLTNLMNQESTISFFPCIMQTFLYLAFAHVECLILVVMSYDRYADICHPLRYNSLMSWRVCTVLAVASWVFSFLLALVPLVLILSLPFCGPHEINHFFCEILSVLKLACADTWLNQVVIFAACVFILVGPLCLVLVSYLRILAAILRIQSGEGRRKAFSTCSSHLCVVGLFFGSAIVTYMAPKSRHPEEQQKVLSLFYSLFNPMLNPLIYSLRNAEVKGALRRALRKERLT
Procedure, shortened: as §1

[6] = molecular target: T6, OR2A2 (Homo sapiens) (UniProt Q6IF42)
T6 sequence (whole entry): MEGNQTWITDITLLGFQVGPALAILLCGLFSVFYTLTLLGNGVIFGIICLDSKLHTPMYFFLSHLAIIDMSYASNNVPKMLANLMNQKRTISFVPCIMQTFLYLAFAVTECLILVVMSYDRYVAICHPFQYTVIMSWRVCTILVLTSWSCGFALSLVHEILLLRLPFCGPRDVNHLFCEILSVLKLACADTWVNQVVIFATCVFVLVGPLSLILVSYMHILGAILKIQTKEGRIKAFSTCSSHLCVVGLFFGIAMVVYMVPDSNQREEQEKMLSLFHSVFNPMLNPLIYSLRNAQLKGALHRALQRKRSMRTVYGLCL
Procedure, shortened: as §1

[7] = molecular target: T7, OR2A4 (Homo sapiens) (UniProt O95047)
T7 sequence (whole entry): T1 sequence (whole entry) with T9R, C238R, F250V
Procedure, shortened: as §1

[8] = molecular target: T8, OR2A5 (Homo sapiens) (UniProt Q96R48)
T8 sequence (whole entry): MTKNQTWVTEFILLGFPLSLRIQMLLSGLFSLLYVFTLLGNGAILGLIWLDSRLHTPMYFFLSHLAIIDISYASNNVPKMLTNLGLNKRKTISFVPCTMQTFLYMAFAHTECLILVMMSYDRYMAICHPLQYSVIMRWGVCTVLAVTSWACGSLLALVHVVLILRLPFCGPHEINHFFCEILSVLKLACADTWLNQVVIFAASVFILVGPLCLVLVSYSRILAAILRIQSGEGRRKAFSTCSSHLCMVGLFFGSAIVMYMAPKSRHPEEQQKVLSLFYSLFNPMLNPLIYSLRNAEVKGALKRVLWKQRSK
Procedure, shortened: as §1

[9] = molecular target: T9, OR2AE1 (Homo sapiens) (UniProt Q8NHA4)
T9 sequence (whole entry): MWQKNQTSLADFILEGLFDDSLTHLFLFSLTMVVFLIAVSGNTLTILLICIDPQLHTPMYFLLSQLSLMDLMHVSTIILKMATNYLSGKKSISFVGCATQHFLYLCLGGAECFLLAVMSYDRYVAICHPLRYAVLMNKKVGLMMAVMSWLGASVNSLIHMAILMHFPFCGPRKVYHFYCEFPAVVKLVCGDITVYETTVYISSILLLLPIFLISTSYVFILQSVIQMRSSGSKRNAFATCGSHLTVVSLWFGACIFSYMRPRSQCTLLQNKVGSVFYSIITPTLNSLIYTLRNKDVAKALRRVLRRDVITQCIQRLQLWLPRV
Procedure, shortened: as §1

[10] = molecular target: T10, OR2AG1 (Homo sapiens) (UniProt Q9H205)
T10 sequence (whole entry): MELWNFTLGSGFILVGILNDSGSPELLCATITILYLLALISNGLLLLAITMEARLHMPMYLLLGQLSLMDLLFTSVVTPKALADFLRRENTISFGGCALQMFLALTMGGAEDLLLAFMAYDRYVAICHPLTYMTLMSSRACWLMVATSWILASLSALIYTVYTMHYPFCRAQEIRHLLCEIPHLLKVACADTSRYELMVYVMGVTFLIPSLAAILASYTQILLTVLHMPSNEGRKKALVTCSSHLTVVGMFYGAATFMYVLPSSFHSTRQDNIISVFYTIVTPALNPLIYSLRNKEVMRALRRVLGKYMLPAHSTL
Procedure, shortened: as §1

[11] = molecular target: T11, OR2AG2 (Homo sapiens) (UniProt A6NM03)
T11 sequence (whole entry): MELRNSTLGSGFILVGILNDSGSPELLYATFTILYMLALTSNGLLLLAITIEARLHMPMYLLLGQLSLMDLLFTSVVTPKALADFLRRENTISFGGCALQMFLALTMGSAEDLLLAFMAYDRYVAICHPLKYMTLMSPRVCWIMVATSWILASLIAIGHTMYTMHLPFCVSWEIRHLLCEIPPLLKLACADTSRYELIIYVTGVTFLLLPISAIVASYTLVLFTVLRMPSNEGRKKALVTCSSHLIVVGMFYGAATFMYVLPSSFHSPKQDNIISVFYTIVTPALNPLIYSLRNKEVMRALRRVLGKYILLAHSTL
Procedure, shortened: as §1

[12] = molecular target: T12, OR2AJ1 (Homo sapiens) (UniProt Q8NGZ0)
T12 sequence (whole entry): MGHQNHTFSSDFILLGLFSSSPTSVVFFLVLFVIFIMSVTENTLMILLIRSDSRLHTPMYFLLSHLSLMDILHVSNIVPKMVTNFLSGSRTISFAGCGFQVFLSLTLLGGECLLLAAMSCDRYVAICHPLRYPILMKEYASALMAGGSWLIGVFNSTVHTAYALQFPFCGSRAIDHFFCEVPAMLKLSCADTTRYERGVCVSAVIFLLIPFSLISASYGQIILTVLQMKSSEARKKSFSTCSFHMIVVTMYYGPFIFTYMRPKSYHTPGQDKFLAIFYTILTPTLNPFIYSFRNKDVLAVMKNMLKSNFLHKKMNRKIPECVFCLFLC
Procedure, shortened: as §1

[13] = molecular target: T13, OR2AK2 (Homo sapiens) (UniProt Q8NG84)
T13 sequence (whole entry): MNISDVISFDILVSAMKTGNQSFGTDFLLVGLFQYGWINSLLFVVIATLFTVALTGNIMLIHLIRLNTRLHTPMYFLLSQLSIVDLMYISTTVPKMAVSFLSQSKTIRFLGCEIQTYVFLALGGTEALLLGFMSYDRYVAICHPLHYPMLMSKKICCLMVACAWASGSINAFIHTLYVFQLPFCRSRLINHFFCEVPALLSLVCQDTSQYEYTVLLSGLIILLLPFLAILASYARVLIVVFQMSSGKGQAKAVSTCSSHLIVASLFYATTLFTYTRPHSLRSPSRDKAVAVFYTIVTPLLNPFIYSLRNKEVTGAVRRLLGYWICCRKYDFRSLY
Procedure, shortened: as §1

[14] = molecular target: T14, OR2AP1 (Homo sapiens) (UniProt Q8NGE2)
T14 sequence (whole entry): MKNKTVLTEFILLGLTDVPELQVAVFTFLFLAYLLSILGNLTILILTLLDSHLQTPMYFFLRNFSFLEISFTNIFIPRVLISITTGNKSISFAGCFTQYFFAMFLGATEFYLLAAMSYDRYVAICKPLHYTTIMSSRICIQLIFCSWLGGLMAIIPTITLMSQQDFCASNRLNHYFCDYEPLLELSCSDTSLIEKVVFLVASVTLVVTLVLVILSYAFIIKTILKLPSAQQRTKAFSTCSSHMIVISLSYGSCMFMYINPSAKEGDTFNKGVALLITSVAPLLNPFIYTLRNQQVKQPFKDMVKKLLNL
Procedure, shortened: as §1

[15] = molecular target: T15, OR2AT4 (Homo sapiens) (UniProt A6NND4)
T15 sequence (whole entry): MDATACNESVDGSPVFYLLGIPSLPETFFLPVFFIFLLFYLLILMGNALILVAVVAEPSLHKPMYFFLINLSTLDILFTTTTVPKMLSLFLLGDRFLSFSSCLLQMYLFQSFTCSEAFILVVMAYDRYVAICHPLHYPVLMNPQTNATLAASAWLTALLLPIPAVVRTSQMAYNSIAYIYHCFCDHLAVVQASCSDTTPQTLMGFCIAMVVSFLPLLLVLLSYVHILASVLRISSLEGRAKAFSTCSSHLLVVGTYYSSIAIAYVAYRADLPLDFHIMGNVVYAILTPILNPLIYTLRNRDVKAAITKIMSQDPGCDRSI
Procedure, shortened: as §1

[16] = molecular target: T16, OR2B2 (Homo sapiens) (UniProt Q9GZK3)
T16 sequence (whole entry): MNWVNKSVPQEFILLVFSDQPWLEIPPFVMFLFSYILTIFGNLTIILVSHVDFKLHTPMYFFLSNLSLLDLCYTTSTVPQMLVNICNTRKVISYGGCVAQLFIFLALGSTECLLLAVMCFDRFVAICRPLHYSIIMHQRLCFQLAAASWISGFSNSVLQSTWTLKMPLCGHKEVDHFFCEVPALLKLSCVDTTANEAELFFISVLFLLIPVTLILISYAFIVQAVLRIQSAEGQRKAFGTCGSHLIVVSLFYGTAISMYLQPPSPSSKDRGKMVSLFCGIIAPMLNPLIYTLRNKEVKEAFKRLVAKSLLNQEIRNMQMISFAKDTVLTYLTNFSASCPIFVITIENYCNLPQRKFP
Procedure, shortened: as §1

Measured: odorant receptor agonist call

CCCCCCCCCCCCCCCC(=O)[O-].[H+]
inactive: [1]

c1ccc2ncccc2c1
active: [2] | [3]

CCCCCCCCCCCCCC(=O)OCC
inactive: [1]

CCCCC(S)C(C)CO (stereo not drawn)
inactive: all assays above

CCCCCCCCCCCCCCCC(=O)OC
inactive: [1]

CCCCOCC(C)O (stereo not drawn)
inactive: [1]

CCCCCCCCCCCCCCCCCC(=O)OCC
inactive: [1]
